Source: article PMC6500731 (Clinical cancer research : an official journal of the …, 2018)
Read-outs that look alike come from different tables or passages of the source.

How the values were obtained:
eIF4A1-K82R = eIF4A1-K82R (Homo sapiens, UniProt P60842, K82R); assay: Malachite green ATP hydrolysis assay, eIF4A1-K82R mutant; assay type: biochemical
Method in brief: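 Malachite green ATPase run at 37 °C for 1 h. eIF4A1 wild-type, K82R (500 nM) or K238E (500 nM) in 20 mM MES-NaOH pH 6.0, 100 mM potassium acetate, 2.5 mM MgCl2, 1% glycerol, 1 mM DTT. ATP gradient 0–2 mM. Aliquot mixed with 9.3 µM malachite green, 53 mM ammonium molybdate, 1 M HCl, 0.04% Tween 20. Mean ± SEM, n=3.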

[1] = test system: eIF2α-S51 A/A and S/S MEFs; assay: Viability; assay type: cell-based, Murine; conditions: Mus musculus, 72 h
[2] = test system: 97 oncogenic and related kinases; assay: Commercial kinome screen; assay type: binding
[3] = test system: Non-Hodgkin Lymphoma cell lines; assay: Viability assay; assay type: cell-based
human chaperone HSP70 = human chaperone HSP70 (Homo sapiens, UniProt P0DMV8); assay: Malachite green ATP hydrolysis counter-screen, HSP70; assay type: biochemical
[4] = target: bacterial chaperonin GroEL (Escherichia coli, UniProt P0A6F5); assay: Malachite green ATP hydrolysis counter-screen, GroEL; assay type: biochemical
[5] = test system: engrafted B16 murine melanoma cells; conditions: 10 mg/kg daily i.p. or p.o.; cited from earlier work
[6] = test system: Harvard/Wellcome cancer cell line collection; assay: Growth inhibition screen, Harvard/Wellcome cell line collection; assay type: cell-based; conditions: 344/924 cell lines
DLBCL cell lines = assay: Apoptosis assay; assay type: cell-based
Method in brief: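 Flow-cytometric cell death: DLBCL cell lines treated as indicated for 24 h, alone or combined with the PERK inhibitor GSK2606414 or with 200 nM ISRIB. Cells washed once in ice-cold PBS, then co-stained with PE-Annexin V and 7-aminoactinomycin D. Mean ± SEM, n=3 biological replicates; unpaired two-tailed t-tests.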

Sequence of bacterial chaperonin GroEL (P0A6F5 whole entry): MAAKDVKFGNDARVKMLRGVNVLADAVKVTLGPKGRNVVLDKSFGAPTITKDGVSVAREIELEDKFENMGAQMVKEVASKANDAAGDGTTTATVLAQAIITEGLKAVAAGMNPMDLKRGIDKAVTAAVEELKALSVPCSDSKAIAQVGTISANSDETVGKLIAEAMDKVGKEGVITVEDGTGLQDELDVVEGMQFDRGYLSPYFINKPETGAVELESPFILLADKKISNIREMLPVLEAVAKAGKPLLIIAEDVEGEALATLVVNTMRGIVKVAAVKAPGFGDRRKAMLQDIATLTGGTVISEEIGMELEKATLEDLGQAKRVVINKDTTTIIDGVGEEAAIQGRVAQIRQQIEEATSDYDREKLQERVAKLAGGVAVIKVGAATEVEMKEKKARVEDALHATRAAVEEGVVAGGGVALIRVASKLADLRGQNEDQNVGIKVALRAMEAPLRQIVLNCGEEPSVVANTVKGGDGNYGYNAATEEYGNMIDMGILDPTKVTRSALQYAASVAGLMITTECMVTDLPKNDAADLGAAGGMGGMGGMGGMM
Sequence of human chaperone HSP70 (P0DMV8 whole entry): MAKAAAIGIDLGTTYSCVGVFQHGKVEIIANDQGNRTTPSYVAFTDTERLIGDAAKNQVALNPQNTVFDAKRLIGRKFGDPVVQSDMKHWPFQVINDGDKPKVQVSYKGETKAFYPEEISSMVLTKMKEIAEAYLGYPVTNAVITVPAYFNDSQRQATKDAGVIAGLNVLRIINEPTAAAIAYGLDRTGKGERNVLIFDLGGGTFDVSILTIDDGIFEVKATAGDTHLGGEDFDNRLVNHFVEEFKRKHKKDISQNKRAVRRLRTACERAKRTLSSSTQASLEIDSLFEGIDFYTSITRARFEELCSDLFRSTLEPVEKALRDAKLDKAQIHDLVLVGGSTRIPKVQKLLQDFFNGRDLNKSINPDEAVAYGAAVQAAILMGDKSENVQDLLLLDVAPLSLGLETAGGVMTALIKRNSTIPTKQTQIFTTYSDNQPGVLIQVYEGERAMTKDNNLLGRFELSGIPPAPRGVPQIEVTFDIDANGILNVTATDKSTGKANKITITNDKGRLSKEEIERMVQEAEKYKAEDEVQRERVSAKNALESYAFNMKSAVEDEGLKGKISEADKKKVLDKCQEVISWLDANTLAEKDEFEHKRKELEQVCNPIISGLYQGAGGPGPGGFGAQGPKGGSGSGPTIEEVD
Sequence of eIF4A1-K82R (P60842 whole entry K82R): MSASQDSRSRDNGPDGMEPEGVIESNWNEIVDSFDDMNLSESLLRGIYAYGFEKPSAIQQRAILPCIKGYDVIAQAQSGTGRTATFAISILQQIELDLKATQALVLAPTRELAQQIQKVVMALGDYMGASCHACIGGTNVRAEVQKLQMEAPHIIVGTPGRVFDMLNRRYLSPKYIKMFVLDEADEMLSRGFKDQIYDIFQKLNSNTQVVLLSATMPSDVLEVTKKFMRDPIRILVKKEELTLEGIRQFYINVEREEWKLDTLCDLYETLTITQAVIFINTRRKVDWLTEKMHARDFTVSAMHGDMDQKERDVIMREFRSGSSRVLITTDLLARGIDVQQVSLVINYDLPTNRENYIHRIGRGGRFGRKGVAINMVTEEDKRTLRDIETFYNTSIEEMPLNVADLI

Question: Which results are given for `C=C1C[C@H](O)[C@H](Br)C(C)(C)[C@@]12CCC(C)=C(Cl)C2` [elatol]?
Answer: IC50 (eIF4A1-K82R): 85500 ± 31800 nM; IC50 ([1]; read-out: IC50, viability, eIF2α-S51 A/A MEFs, 72 hour): 1030 nM; IC50 ([1]; read-out: IC50, viability, eIF2α-S51 S/S MEFs, 72 hour): 1400 nM; activity against 97 oncogenic and related kinases [2]: no activity; toxic concentration in the preliminary screen of cancer cell lines ([3]; preliminary screen): less than 1 μM; fold less potent than silvestrol ([3]; sensitive tumor cells in vitro): 5–10 fold; activity against ATP hydrolysis by HSP70 (human chaperone HSP70): no activity; activity against ATP hydrolysis by GroEL [4]: no activity; antitumor activity [5]: antitumor activity; share of cell lines having IC50 < 1μM [6]: 37%; effect of ISRIB on elatol's toxicity (DLBCL cell lines; OCI-Ly3 cells, combination with 200 nM ISRIB): no effect; effect of PERK inhibitor GSK2606414 on elatol's potency (DLBCL cell lines; annexin V staining, 24 hours, combination with PERKi): no significant reversal; apoptosis (DLBCL cell lines; by 24 hours, most sensitive DLBCL line): greater than 50%
